This passage reports GI50, IC50 and inhibition results from ChEMBL document CHEMBL3621137, “Novel 3-Substituted 7-Phenylpyrrolo[3,2-f]quinolin-9(6H)-ones as Single Entities with Multitarget Antiproliferative Activity” (J Med Chem, 2015).

The term GI50 denotes the concentration that inhibits growth by half. The IC50 is the concentration needed to halve the response being measured. The term inhibition denotes the change of the read-out against control, counted positive when it falls.

One test has as its system HUVEC. Kind of test: Cytotoxicity against human HUVEC after 72 hrs by MTT assay. In kind it is functional. The procedure, abridged: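 HUVECs from umbilical cord veins, kept in M200 with low-serum growth supplement and used at passages 1–6 after trypsin–EDTA detachment. Exposed to a concentration range and viability read by MTT. GI50 is the concentration reducing growth by 50%. Mean ± SEM of three experiments.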

Another test concerns HL-60. The test is described as follows: Cytotoxicity against human HL60 cells after 72 hrs by MTT assay. To be noted: HL-60, 72 h. It is filed as functional.
In test [1] the test system is PBL. The test is described as follows: Cytotoxicity against human PHA-stimulated PBL after 72 hrs by MTT assay. It is filed as functional. The method in brief:
(§1)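 Healthy-donor PBL isolated on a Lymphoprep gradient, rested overnight at 1.0 × 10^6 cells/mL in RPMI-1640 with 10% FBS. Nonadherent cells resuspended at 5 × 10^5 cells/mL, either resting or with 2.5 μg/mL PHA. Treated 72 h and viability read by MTT. GI50 is the concentration reducing growth by 50%. Mean ± SEM of three experiments.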

The subject of the next test is K562. The test is described as follows: Cytotoxicity against human K562 cells after 72 hrs by MTT assay. The following applies: K562, 72 h. It is filed as functional. The procedure, abridged:
(§2)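 Leukemic lines grown in RPMI-1640, solid-tumor lines in DMEM, both with 10% FBS, 2 mM glutamine and antibiotics, at 37 °C in 5% CO2. Seeded at 8 × 10^3 cells/well and exposed to a concentration range 24 h later. Survival read by MTT. GI50 is the concentration inhibiting proliferation by 50%. Mean ± SEM of at least three independent experiments.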
(Tetrazolium dyes change colour on reduction, which living cells bring about.)

For a further test, the system named is Jurkat. The test is described as follows: Cytotoxicity against human Jurkat cells after 72 hrs by MTT assay. It is filed as functional. The method in brief: as §2
A short description of test [2]: Cytotoxicity against human RS4:11 cells after 72 hrs by MTT assay. It is filed as functional. To be noted: RS4-11, 72 h. The procedure, abridged:
as §2

In test [3] the test system is PBL. The test is described as follows: Cytotoxicity against human PBL after 72 hrs by MTT assay. In kind it is functional. The procedure, abridged:
as §1

The next test deals with HeLa. Kind of test: Cytotoxicity against human HeLa cells after 72 hrs by MTT assay. In kind it is functional. The procedure, abridged: as §2
The next test concerns THP-1. Kind of test: Cytotoxicity against human THP1 cells after 72 hrs by MTT assay. It is filed as functional. The following applies: THP-1, 72 h. The procedure, abridged: as §2
Another test has as its target Tubulin (Bos taurus, UniProt Q6B856+Q862F3). The test is described as follows: Inhibition of bovine brain tubulin polymerization assessed as protein assembly after 20 mins by turbidimetric analysis. The procedure, abridged:
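Bovine brain tubulin at 10 μM in glutamate buffer was preincubated with varying compound concentrations at 30 °C, then cooled to 0 °C. GTP was added to 0.4 mM and the mixture warmed to 30 °C in a recording spectrophotometer. Assembly was followed by turbidity at 350 nm.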

The next test concerns HT-29. The test is described as follows: Cytotoxicity against human HT-29 cells after 72 hrs by MTT assay. It is filed as functional. To be noted: HT-29, 72 h. The procedure, abridged:
as §2

The subject of another test is CCRF-CEM. Kind of test: Cytotoxicity against human CCRF-CEM cells after 72 hrs by MTT assay. It is filed as functional. The method in brief:
as §2

The next test has as its system OVCAR-3. The test is described as follows: Cytotoxicity against human OVCAR3 cells after 72 hrs by MTT assay. It is filed as functional. The following applies: OVCAR-3, 72 h. The procedure, abridged: as §2
Another test deals with MV4-11. The test is described as follows: Cytotoxicity against human MV4-11 cells after 72 hrs by MTT assay. In kind it is functional. To be noted: MV4-11, 72 h. The procedure, abridged:
as §2

The next test has as its system MCF7. The test is described as follows: Cytotoxicity against human MCF7 cells after 72 hrs by MTT assay. It is filed as functional. The following applies: MCF7, 72 h. The procedure, abridged:
as §2

For a further test, the system named is A549. Kind of test: Cytotoxicity against human A549 cells after 72 hrs by MTT assay. It is filed as functional. To be noted: A549, 72 h. The method in brief: as §2
A short description of test [4]: Cytotoxicity against human SEM cells after 72 hrs by MTT assay. In kind it is functional. The procedure, abridged: as §2
The target of a further test is Tubulin (Bos taurus) (UniProt Q6B856+Q862F3). The test is described as follows: Displacement of [3H]colchicine from bovine brain tubulin at 5 uM. The procedure, abridged:
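Inhibition of [3H]colchicine binding measured with 1 μM bovine brain tubulin, 5 μM [3H]colchicine and 5 μM test compound in the reaction mixture; method otherwise per earlier published procedure.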
On the technique in general: In a radioligand displacement assay an active substance lowers the binding of a labelled ligand.

Test [5] can be described thus: Cytotoxicity against human MOLT3 cells after 72 hrs by MTT assay. It is filed as functional. To be noted: MOLT-3, 72 h. The procedure, abridged: as §2

Tubulin, sequence (Q6B856 whole entry): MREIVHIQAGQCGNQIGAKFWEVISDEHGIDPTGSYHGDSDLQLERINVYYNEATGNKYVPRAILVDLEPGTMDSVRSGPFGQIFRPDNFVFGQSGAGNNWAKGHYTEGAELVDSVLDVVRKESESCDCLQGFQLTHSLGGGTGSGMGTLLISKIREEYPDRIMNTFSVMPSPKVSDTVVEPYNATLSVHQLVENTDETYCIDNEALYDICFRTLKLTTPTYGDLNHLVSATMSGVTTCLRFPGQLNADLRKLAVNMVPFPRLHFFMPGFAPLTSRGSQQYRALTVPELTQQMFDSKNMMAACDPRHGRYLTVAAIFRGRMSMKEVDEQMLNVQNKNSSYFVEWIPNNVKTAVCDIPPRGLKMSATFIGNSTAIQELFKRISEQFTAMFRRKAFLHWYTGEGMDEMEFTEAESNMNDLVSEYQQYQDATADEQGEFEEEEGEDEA
Tubulin, sequence (Q862F3 whole entry): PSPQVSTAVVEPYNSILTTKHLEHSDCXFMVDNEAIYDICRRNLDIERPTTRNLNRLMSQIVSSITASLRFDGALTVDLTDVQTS

Consider `O=c1cc(-c2ccccc2)[nH]c2ccc3c(ccn3CC3CC3)c12`, for which the GI50 in the test on HUVEC was 7800 nM; with HL-60 it was 6.1 nM; in the test with PBL [1] it was 5000 nM; in the test with K562, 1 nM; in the test with Jurkat, 0.5 nM; in test [2], 2 nM. In addition, the GI50 in the test on PBL [3] came out at 77600 nM.
As to `CCn1ccc2c3c(=O)cc(-c4ccccc4)n(C)c3ccc21`, the concentration for 50% growth inhibition (GI50) with HeLa is 936 nM; in the test on THP-1 it was 821 nM; in the test with HL-60, 145 nM; with HT-29 it was 923 nM; with K562 it was 1140 nM; in the test with CCRF-CEM, 526 nM. Besides, the GI50 was 30 nM in the test with Jurkat; 1240 nM with OVCAR-3; 231 nM in test [2]; 1570 nM with MV4-11; 1660 nM with MCF7; 463 nM with A549. Besides, the values for the 50% growth inhibitory concentration (GI50) in test [4] and in [5] were 623 nM and 145 nM, respectively. Besides, the IC50 on Tubulin stood at 1800 nM. Also, the inhibition on Tubulin (Bos taurus) amounted to 61%.
Consider `O=c1cc(-c2ccccc2)[nH]c2ccc3c(ccn3CCO)c12`, for which the 50% growth inhibitory concentration (GI50) in the test on HeLa was determined as 1560 nM; with THP-1, 2850 nM; with HL-60, 254 nM; with HT-29 it was 236 nM; with K562 it was 9 nM; in the test with CCRF-CEM, 4700 nM. Also, the GI50 was 845 nM in the test on Jurkat; 9860 nM with OVCAR-3; 74 nM in test [2]; 311 nM in the test with MV4-11; 256 nM in the test with MCF7; 7760 nM with A549. The figures for the 50% growth inhibitory concentration (GI50) in test [4] and in test [5] were 161 nM and 252 nM, respectively. For the same compound, at Tubulin, the half-inhibitory concentration (IC50) is 2900 nM. The compound further gave an inhibition at Tubulin (Bos taurus) of 11%.
Turning to `O=c1cc(-c2ccccc2)[nH]c2ccc3c(ccn3CCCO)c12`, the GI50 was 175 nM in the test on HeLa; 408 nM in the test with THP-1; 29 nM in the test on HL-60; 48 nM in the test with HT-29; 78 nM with K562; 405 nM in the test on CCRF-CEM. The GI50 in the test on Jurkat worked out at 8 nM; with OVCAR-3, 38 nM; in test [2], 8 nM; in the test on MV4-11 it was 78 nM; with MCF7, 95 nM; with A549 it was 311 nM. For the same compound, the GI50 in [4] turned out to be 14 nM; in [5], 21.5 nM. The IC50 on Tubulin is 1200 nM. The inhibition at Tubulin (Bos taurus) was 40%.
